Measurements as given in the M2OR odorant receptor database.

Assays:
Conditions in all cases: stereoisomer not certain
UniProt A2ASV2 = molecular target: UniProt A2ASV2
Procedure, shortened: (§1)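 Assay methods differ from source to source, frequently being transient luciferase assays in mammalian cell lines. For each receptor–molecule pair, the label responsive (active) applies when the original authors judged the measured signal statistically different from baseline, and non-responsive (inactive) applies otherwise.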

UniProt A2AVA9 = molecular target: UniProt A2AVA9
Procedure, shortened: as §1

UniProt A2AVB5 = molecular target: T1, UniProt A2AVB5
T1 sequence (whole entry): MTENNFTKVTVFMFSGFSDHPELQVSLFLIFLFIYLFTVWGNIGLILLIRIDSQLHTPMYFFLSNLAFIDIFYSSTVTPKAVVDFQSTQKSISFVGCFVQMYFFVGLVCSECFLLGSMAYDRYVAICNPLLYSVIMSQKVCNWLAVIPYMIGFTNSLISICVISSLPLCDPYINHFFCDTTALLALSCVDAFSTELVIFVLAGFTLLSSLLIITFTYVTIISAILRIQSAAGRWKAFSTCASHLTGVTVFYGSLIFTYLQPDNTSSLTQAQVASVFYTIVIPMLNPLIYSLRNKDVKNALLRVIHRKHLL
Procedure, shortened: as §1

UniProt A2AVC3 = molecular target: UniProt A2AVC3
Procedure, shortened: as §1

UniProt B2RVX8 = molecular target: T2, UniProt B2RVX8
T2 sequence (whole entry): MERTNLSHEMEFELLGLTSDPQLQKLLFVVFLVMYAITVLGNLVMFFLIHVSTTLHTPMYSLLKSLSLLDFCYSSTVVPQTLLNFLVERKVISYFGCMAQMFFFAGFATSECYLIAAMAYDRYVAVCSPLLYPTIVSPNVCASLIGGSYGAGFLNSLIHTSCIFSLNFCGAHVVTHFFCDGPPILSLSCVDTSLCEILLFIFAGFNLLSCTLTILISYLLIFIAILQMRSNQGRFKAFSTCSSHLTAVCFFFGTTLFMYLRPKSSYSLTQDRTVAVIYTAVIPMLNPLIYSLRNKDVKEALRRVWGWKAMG
Procedure, shortened: as §1

UniProt E9PXH6 = molecular target: UniProt E9PXH6
Procedure, shortened: as §1

UniProt A2ATE5 = molecular target: T3, UniProt A2ATE5
T3 sequence (whole entry): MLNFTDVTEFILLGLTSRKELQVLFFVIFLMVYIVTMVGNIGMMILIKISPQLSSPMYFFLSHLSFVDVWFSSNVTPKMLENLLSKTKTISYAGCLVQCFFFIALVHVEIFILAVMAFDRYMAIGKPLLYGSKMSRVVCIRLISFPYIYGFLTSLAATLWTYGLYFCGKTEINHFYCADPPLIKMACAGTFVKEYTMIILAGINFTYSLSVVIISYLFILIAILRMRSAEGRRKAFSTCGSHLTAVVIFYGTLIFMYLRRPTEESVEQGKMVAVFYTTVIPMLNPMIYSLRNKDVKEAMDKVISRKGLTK
Procedure, shortened: as §1

UniProt A2AVB0 = molecular target: T4, UniProt A2AVB0
T4 sequence (whole entry): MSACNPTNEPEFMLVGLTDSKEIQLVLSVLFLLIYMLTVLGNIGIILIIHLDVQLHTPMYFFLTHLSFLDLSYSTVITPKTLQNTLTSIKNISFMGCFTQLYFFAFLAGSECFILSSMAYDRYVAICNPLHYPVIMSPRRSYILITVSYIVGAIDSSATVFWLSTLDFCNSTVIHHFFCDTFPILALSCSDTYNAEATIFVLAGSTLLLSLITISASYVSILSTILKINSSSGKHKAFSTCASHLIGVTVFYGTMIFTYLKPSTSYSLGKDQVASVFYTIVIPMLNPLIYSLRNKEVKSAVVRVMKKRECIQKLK
Procedure, shortened: as §1

UniProt E9PVX1 = molecular target: T5, UniProt E9PVX1
T5 sequence (whole entry): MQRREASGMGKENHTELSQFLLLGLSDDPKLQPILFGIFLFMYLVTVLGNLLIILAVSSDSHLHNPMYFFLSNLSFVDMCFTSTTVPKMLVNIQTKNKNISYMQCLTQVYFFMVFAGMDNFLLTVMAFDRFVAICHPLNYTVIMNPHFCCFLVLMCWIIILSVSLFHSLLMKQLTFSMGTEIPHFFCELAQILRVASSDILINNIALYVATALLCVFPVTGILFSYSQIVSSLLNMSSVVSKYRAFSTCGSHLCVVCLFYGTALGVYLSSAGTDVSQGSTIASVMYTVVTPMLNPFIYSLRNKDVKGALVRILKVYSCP
Procedure, shortened: as §1

UniProt E9PX47 = molecular target: T6, UniProt E9PX47
T6 sequence (whole entry): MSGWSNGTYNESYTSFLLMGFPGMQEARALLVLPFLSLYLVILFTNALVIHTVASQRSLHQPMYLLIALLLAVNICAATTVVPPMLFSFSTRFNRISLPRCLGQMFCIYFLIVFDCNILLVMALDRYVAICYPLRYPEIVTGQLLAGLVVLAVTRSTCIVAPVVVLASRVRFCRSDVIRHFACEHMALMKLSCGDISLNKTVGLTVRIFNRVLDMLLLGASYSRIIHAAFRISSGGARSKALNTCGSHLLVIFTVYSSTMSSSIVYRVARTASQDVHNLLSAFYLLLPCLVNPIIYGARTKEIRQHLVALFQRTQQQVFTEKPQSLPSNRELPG
Procedure, shortened: as §1

UniProt A0PK57 = molecular target: UniProt A0PK57
Procedure, shortened: as §1

Q8VF87 L210I = tested on: Q8VF87 L210I
Procedure, shortened: as §1

[1] = tested on: Q8VF87 V108T E162D V184F I202L L210I A279V
Procedure, shortened: as §1

[2] = tested on: Q8VF87 V108T E162D V184F I202L L210I
Procedure, shortened: as §1

[3] = tested on: Q8VF87 V108T E162D V184F I202L
Procedure, shortened: as §1

Q8VF87 V108T E162D V184F = tested on: Q8VF87 V108T E162D V184F
Procedure, shortened: as §1

Q8VF87 V108T E162D = tested on: Q8VF87 V108T E162D
Procedure, shortened: as §1

Q8VF87 V108T = tested on: Q8VF87 V108T
Procedure, shortened: as §1

Q8VF87 V184F = tested on: Q8VF87 V184F
Procedure, shortened: as §1

Measured: odorant receptor agonist call

Chain of UniProt A2AVA9 (A2AVA9 as listed by the source): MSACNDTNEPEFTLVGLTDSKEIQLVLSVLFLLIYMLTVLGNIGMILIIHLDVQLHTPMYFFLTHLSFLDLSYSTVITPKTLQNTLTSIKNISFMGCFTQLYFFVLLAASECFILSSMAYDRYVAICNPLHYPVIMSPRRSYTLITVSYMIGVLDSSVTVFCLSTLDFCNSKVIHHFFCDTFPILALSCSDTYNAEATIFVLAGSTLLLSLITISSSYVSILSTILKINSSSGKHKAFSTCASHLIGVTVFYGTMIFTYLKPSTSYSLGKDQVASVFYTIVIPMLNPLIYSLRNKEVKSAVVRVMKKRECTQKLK
Chain of UniProt A2AVC3 (A2AVC3 as listed by the source): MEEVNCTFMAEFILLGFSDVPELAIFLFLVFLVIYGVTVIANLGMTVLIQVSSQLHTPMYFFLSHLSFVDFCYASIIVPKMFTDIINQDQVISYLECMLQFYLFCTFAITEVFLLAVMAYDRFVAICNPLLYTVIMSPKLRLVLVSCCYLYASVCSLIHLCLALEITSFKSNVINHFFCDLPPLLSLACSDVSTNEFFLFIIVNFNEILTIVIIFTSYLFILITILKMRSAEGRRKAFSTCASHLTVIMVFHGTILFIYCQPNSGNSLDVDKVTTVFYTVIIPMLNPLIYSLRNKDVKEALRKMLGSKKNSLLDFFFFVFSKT
Chain of UniProt E9PXH6 (E9PXH6 as listed by the source): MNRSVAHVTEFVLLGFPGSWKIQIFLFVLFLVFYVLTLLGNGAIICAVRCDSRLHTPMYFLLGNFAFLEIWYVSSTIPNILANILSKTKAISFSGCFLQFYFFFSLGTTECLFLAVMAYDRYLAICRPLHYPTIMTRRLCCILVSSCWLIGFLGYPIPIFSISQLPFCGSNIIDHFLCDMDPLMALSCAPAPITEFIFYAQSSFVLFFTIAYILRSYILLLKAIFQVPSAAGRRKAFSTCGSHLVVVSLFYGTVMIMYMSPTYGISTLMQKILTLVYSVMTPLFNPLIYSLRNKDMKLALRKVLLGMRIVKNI
Chain of UniProt A2ASV2 (A2ASV2 as listed by the source): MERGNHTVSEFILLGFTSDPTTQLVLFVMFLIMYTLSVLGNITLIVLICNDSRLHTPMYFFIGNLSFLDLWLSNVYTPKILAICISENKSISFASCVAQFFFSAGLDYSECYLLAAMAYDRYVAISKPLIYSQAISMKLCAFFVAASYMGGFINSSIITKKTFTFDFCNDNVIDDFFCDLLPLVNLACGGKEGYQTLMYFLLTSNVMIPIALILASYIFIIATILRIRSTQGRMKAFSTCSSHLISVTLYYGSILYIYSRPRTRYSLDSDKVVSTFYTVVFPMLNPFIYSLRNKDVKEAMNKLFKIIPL
Chain of UniProt A0PK57 (A0PK57 as listed by the source): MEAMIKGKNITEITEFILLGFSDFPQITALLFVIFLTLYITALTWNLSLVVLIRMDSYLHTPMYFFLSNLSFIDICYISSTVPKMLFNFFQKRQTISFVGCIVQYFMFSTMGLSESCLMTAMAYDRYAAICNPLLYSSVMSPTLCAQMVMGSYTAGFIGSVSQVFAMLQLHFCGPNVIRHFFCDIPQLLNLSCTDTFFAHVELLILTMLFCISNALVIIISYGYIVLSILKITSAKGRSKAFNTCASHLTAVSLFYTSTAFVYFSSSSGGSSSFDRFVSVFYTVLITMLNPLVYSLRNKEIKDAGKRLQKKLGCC

O=c1ccc2ccccc2o1
active: UniProt A2ASV2 | UniProt A2AVA9 | UniProt A2AVB5 | UniProt E9PXH6
inactive: UniProt A2AVC3 | UniProt B2RVX8

CC(=O)Oc1ccccc1
inactive: UniProt A2ATE5 | UniProt A2AVB0 | UniProt A2AVB5 | UniProt B2RVX8 | UniProt E9PVX1

CCCCCCCCCO
inactive: UniProt A2ATE5 | UniProt A2AVB0 | UniProt A2AVB5 | UniProt B2RVX8 | UniProt E9PVX1 | UniProt E9PX47

CCCCCOC(=O)CCCCC
inactive: UniProt A2ATE5 | UniProt A2AVB0 | UniProt A2AVB5 | UniProt B2RVX8 | UniProt E9PVX1

CCCCCC=O
inactive: UniProt A2ATE5 | UniProt A2AVB0 | UniProt A2AVB5 | UniProt B2RVX8 | UniProt E9PVX1

c1ccccc1
inactive: UniProt A2ATE5 | UniProt A2AVB0 | UniProt A2AVB5 | UniProt B2RVX8 | UniProt E9PVX1

O=C1CCOc2ccccc21
active: UniProt A2AVA9 | UniProt A2AVB5 | UniProt E9PXH6
inactive: UniProt A2ASV2 | UniProt A2ATE5 | UniProt A2AVB0 | UniProt A2AVC3 | UniProt B2RVX8 | UniProt E9PVX1

CC(=O)OCc1ccccc1
inactive: UniProt A2ATE5 | UniProt A2AVB0 | UniProt A2AVB5 | UniProt B2RVX8 | UniProt E9PVX1

CCCCOC=O
inactive: UniProt A2ATE5 | UniProt A2AVB0 | UniProt A2AVB5 | UniProt B2RVX8 | UniProt E9PVX1

CCCCCC1=C(C)CCC1=O
active: UniProt B2RVX8
inactive: UniProt A2ATE5 | UniProt A2AVB0 | UniProt A2AVB5 | UniProt E9PVX1

C=C(C)C1CCC(C)C(=O)C1 (stereo not drawn)
inactive: UniProt A2ATE5 | UniProt A2AVB0 | UniProt A2AVB5 | UniProt B2RVX8 | UniProt E9PVX1

CC(C)=CCCC(C)=CCO
inactive: UniProt A2ATE5 | UniProt A2AVB0 | UniProt A2AVB5 | UniProt B2RVX8 | UniProt E9PVX1

CCCCC(C)=O
inactive: UniProt A2ATE5 | UniProt A2AVB0 | UniProt A2AVB5 | UniProt B2RVX8 | UniProt E9PVX1

CC(C)=CCCC(C)CCO (stereo not drawn)
inactive: UniProt A2ATE5 | UniProt A2AVB0 | UniProt A2AVB5 | UniProt B2RVX8 | UniProt E9PVX1

COc1cc(C(=O)O)ccc1O
inactive: UniProt A2ATE5 | UniProt A2AVB0 | UniProt A2AVB5 | UniProt B2RVX8 | UniProt E9PVX1

CC(=O)OCC=C(C)C
inactive: UniProt A2ATE5 | UniProt A2AVB0 | UniProt A2AVB5 | UniProt B2RVX8 | UniProt E9PVX1

CCCCCCCCCS
inactive: UniProt A2ATE5 | UniProt A2AVB0 | UniProt A2AVB5 | UniProt B2RVX8 | UniProt E9PVX1

CCC(=O)O
inactive: UniProt A2ATE5 | UniProt A2AVB0 | UniProt A2AVB5 | UniProt B2RVX8 | UniProt E9PVX1

CCCCCCOC(C)=O
inactive: UniProt A2ATE5 | UniProt A2AVB0 | UniProt A2AVB5 | UniProt B2RVX8 | UniProt E9PVX1

CC1CCCCCCCCCCCCC(=O)C1 (stereo not drawn)
inactive: UniProt A0PK57

CCCC(=O)C(C)=O
inactive: UniProt A2ATE5 | UniProt A2AVB0 | UniProt A2AVB5 | UniProt B2RVX8 | UniProt E9PVX1

CCCCCCC(C)=O
inactive: UniProt A2ATE5 | UniProt A2AVB0 | UniProt A2AVB5 | UniProt B2RVX8 | UniProt E9PVX1

CCCCCCCO
inactive: UniProt A2ATE5 | UniProt A2AVB0 | UniProt A2AVB5 | UniProt B2RVX8 | UniProt E9PVX1 | UniProt E9PX47

CCCCCC(=O)CC
inactive: UniProt A2ATE5 | UniProt A2AVB0 | UniProt A2AVB5 | UniProt B2RVX8 | UniProt E9PVX1

O=C1Cc2ccccc2O1
inactive: UniProt A2ATE5 | UniProt A2AVB0 | UniProt A2AVB5 | UniProt B2RVX8 | UniProt E9PVX1

CC12CCC(CC1=O)C2(C)C (stereo not drawn)
inactive: UniProt A2ATE5 | UniProt A2AVB0 | UniProt A2AVB5 | UniProt B2RVX8 | UniProt E9PVX1

O=C(c1ccccc1)c1ccccc1
inactive: UniProt A2ATE5 | UniProt A2AVB0 | UniProt A2AVB5 | UniProt B2RVX8 | UniProt E9PVX1

CCCCCCCC(C)=O
inactive: UniProt A2ATE5 | UniProt A2AVB0 | UniProt A2AVB5 | UniProt B2RVX8 | UniProt E9PVX1

CCCCCCCCS
inactive: UniProt A2ATE5 | UniProt A2AVB0 | UniProt A2AVB5 | UniProt B2RVX8 | UniProt E9PVX1

CCC(=O)C(=O)CC
inactive: UniProt A2ATE5 | UniProt A2AVB0 | UniProt A2AVB5 | UniProt B2RVX8 | UniProt E9PVX1

CCCCC(=O)CC
inactive: UniProt A2ATE5 | UniProt A2AVB0 | UniProt A2AVB5 | UniProt B2RVX8 | UniProt E9PVX1

CCOC(=O)C(C)C
inactive: UniProt A2ATE5 | UniProt A2AVB0 | UniProt A2AVB5 | UniProt B2RVX8 | UniProt E9PVX1

CCCCCCCCCCO
inactive: UniProt A2ATE5 | UniProt A2AVB0 | UniProt A2AVB5 | UniProt B2RVX8 | UniProt E9PVX1

CCC(S)C(C)CO (stereo not drawn)
inactive: Q8VF87 L210I | [1] | [2] | [3] | Q8VF87 V108T E162D V184F | Q8VF87 V108T E162D | Q8VF87 V108T | Q8VF87 V184F

CCCCCCCCO
inactive: UniProt A2ATE5 | UniProt A2AVB0 | UniProt A2AVB5 | UniProt B2RVX8 | UniProt E9PVX1 | UniProt E9PX47

C=CCOC(=O)CCCCCC
inactive: UniProt A2ATE5 | UniProt A2AVB0 | UniProt A2AVB5 | UniProt B2RVX8 | UniProt E9PVX1

CCCCC(=O)O
inactive: UniProt A2ATE5 | UniProt A2AVB0 | UniProt A2AVB5 | UniProt B2RVX8 | UniProt E9PVX1 | UniProt E9PX47
